Among the data in ChEMBL document CHEMBL2390926, “Identification of novel FLT3 kinase inhibitors” (Eur J Med Chem, 2013) are Activity and inhibition values, retold here.

Each structure is given as a SMILES string. Active and inactive are the calls of the source. The rule behind the calls is not given here.

One assay concerns BaF3. Kind of assay: Cytotoxicity against mouse BA/F3 cells transfected with FLT3-ITD-G697R at 1 uM after 24 hrs by plate reader analysis. It is filed as functional, cell-based.
Assay [1] deals with Tyrosine-protein kinase Yes (Homo sapiens) (UniProt P07947). The assay can be described thus: Inhibition of YES (unknown origin) transfected in mouse Ba/F3 cells at 5 uM after 24 hrs. It is filed as cell-based. The conditions noted are these: BaF3.
Tyrosine-protein kinase Yes (Homo sapiens), sequence (P07947 2-543 limits assumed): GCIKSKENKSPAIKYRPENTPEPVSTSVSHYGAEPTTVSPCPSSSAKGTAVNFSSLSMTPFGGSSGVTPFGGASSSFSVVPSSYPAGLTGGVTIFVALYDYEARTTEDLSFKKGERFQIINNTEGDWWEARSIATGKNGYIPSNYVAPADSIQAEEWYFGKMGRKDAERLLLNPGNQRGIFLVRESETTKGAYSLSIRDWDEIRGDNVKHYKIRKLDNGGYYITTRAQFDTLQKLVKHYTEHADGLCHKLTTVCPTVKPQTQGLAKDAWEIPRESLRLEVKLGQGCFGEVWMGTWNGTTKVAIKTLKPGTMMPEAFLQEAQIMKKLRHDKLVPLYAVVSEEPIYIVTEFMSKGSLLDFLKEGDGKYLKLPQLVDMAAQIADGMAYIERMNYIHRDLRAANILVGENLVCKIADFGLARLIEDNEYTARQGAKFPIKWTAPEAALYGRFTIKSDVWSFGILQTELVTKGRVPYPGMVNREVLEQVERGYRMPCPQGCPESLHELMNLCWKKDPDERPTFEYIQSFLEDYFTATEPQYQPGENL
For assay [2], the target named is T1, Non-receptor tyrosine-protein kinase TNK1 (Homo sapiens) (UniProt Q13470).
T1 sequence (whole entry): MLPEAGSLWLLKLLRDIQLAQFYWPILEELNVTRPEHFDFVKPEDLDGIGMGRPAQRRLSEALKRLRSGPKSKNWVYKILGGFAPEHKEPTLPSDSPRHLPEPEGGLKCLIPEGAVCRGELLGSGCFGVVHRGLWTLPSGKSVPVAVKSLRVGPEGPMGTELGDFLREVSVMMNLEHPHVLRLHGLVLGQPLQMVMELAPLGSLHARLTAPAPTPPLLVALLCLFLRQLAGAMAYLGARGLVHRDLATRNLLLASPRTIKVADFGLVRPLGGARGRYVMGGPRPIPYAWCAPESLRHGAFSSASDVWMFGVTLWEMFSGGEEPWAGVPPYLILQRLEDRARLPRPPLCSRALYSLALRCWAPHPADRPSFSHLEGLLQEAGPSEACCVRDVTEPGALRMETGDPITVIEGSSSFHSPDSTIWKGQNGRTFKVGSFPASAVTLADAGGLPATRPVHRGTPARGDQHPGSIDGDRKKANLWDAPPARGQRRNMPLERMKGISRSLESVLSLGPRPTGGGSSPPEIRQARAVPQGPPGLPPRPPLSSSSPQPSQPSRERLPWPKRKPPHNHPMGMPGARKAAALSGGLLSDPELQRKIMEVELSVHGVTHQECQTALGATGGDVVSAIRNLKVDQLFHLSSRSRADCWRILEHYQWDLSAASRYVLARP
Kind of assay: Inhibition of TNK1 (unknown origin) transfected in mouse Ba/F3 cells at 5 uM after 24 hrs. It is filed as cell-based. The conditions noted are these: BaF3.

Assay [3] has as its target T2, Megakaryocyte-associated tyrosine-protein kinase (Homo sapiens) (UniProt P42679).
T2 sequence (whole entry): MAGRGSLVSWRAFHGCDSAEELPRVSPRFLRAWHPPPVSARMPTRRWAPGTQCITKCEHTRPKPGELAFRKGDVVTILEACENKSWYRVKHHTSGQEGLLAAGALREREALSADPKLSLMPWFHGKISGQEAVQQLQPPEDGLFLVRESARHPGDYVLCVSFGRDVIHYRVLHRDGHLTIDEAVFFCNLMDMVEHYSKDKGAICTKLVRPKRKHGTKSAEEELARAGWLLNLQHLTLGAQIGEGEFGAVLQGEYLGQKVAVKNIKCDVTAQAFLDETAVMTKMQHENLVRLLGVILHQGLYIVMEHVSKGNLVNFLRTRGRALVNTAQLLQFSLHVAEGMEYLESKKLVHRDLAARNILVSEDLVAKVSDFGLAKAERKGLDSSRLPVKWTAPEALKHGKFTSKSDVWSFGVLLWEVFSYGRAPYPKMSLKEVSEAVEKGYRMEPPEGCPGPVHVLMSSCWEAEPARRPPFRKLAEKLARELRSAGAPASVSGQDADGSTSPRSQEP
Kind of assay: Inhibition of MATK1 (unknown origin) transfected in mouse Ba/F3 cells at 5 uM after 24 hrs. It is filed as cell-based. Conditions: BaF3.

The target in assay [4] is Tyrosine-protein kinase HCK (Homo sapiens) (UniProt P08631). The assay can be described thus: Inhibition of HCK (unknown origin) transfected in mouse Ba/F3 cells at 5 uM after 24 hrs. Type of assay: cell-based. Conditions: BaF3. A digest of the protocol:
(§1)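 Kinase specificity panel: each Ba/F3 line transformed with one of 24 tyrosine kinases depends on that kinase to grow. Cells were given compound at 1 or 5 µM for 24 h, with DMSO as comparator. Percentage growth was read by ATP-lite luminescence and reported as mean ± SEM.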

In assay [5] the target is Fibroblast growth factor receptor 3 (Homo sapiens) (UniProt P22607). Kind of assay: Inhibition of FGFR3 (unknown origin) transfected in mouse Ba/F3 cells at 5 uM after 24 hrs. It is filed as cell-based. Conditions: BaF3. A digest of the protocol: as §1
Fibroblast growth factor receptor 3 (Homo sapiens), sequence (P22607 23-806 limits assumed): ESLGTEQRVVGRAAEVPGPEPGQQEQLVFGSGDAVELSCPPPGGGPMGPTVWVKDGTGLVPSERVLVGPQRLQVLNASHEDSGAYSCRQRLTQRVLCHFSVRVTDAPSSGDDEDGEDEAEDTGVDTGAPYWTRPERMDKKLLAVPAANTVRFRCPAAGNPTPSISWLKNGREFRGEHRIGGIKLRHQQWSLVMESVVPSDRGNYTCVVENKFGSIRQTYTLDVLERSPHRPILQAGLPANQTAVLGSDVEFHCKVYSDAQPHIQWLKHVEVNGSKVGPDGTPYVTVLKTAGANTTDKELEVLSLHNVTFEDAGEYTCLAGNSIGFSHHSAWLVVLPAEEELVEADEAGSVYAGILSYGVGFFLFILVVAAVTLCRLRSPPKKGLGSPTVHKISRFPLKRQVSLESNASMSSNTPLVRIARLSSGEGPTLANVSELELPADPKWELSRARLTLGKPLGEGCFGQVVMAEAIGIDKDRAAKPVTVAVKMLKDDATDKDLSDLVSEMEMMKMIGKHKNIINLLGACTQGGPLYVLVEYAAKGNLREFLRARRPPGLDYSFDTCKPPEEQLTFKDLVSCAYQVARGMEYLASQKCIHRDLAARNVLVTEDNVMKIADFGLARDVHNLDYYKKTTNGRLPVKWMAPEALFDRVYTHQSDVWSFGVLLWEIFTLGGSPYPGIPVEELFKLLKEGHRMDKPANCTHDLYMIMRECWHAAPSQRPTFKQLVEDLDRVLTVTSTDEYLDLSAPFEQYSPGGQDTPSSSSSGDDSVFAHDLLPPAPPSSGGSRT
Assay [6] has as its target T3, Ephrin type-A receptor 1 (Homo sapiens) (UniProt P21709).
T3 sequence (whole entry): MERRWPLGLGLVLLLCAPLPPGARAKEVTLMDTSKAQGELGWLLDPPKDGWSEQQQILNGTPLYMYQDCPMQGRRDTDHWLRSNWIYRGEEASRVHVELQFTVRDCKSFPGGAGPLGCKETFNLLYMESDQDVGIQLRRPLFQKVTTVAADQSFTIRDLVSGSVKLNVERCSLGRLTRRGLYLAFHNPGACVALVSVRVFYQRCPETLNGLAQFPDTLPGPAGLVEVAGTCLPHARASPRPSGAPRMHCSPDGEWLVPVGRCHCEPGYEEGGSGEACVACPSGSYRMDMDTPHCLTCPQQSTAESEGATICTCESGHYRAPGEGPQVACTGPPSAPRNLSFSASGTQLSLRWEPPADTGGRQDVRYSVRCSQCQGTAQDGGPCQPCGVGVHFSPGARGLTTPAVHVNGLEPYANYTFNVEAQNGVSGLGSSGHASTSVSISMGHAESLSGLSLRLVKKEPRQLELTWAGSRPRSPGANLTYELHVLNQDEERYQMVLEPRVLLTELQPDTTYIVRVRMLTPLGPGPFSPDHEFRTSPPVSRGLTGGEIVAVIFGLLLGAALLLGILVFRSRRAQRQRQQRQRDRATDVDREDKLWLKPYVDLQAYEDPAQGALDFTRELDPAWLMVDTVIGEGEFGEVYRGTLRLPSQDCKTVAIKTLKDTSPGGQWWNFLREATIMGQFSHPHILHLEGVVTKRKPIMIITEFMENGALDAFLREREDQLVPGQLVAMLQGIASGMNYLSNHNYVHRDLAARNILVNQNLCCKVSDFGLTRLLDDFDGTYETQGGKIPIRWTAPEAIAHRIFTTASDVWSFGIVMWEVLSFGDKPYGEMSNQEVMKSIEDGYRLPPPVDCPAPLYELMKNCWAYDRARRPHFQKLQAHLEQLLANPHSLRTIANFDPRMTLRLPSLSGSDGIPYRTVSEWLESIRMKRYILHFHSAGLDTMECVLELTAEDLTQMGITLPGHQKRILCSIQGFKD
The assay can be described thus: Inhibition of EPHA1 (unknown origin) transfected in mouse Ba/F3 cells at 5 uM after 24 hrs. Type of assay: cell-based. Conditions: BaF3. A digest of the protocol:
as §1

Assay [7] addresses Epidermal growth factor receptor (Homo sapiens) (UniProt P00533). The assay can be described thus: Inhibition of EGFR (unknown origin) transfected in mouse Ba/F3 cells at 5 uM after 24 hrs. It is filed as cell-based. The conditions noted are these: BaF3. Put shortly:
as §1

Assay [8] concerns the target Tyrosine-protein kinase receptor UFO (Homo sapiens) (UniProt P30530). Kind of assay: Inhibition of AXL (unknown origin) transfected in mouse Ba/F3 cells at 5 uM after 24 hrs. Type of assay: cell-based. The conditions noted are these: BaF3. Put shortly: as §1

Tyrosine-protein kinase receptor UFO (Homo sapiens), sequence (P30530 whole entry): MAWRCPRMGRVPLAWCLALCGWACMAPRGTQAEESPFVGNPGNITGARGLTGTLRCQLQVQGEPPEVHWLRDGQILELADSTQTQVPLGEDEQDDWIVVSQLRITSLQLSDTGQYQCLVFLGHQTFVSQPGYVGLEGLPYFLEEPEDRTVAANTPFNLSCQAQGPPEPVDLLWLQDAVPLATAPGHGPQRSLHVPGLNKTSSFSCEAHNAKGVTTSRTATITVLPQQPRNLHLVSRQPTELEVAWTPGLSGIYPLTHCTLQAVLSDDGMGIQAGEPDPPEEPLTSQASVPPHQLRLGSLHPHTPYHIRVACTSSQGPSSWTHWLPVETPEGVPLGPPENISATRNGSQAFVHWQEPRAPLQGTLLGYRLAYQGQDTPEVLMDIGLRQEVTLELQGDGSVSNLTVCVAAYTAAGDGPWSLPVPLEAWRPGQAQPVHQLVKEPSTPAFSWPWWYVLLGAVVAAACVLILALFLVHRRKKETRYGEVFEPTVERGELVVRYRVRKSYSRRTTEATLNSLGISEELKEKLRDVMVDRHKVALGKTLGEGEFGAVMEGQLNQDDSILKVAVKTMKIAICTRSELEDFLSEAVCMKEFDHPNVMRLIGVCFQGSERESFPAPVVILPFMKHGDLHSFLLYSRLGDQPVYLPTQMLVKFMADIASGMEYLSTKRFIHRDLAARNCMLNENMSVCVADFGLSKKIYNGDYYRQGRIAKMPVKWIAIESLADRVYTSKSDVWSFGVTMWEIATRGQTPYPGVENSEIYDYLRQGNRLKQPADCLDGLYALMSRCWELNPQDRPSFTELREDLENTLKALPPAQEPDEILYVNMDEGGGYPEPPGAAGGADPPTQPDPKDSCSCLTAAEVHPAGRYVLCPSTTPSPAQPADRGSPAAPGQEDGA
Tyrosine-protein kinase HCK (Homo sapiens), sequence (P08631 2-526 limits assumed): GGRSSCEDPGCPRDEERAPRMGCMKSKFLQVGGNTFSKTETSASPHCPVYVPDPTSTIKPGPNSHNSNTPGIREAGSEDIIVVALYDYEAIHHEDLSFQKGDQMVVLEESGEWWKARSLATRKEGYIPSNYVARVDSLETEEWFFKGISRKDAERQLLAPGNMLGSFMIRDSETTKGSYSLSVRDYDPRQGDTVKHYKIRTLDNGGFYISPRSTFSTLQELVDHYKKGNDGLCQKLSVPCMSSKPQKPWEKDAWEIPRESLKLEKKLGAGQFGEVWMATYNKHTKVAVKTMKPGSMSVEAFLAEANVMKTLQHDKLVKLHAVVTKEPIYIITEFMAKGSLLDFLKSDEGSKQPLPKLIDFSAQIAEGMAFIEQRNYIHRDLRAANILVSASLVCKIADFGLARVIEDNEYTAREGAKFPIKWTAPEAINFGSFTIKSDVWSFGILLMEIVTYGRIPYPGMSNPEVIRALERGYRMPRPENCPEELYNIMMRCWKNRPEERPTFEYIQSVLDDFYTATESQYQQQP
Epidermal growth factor receptor (Homo sapiens), sequence (P00533 whole entry): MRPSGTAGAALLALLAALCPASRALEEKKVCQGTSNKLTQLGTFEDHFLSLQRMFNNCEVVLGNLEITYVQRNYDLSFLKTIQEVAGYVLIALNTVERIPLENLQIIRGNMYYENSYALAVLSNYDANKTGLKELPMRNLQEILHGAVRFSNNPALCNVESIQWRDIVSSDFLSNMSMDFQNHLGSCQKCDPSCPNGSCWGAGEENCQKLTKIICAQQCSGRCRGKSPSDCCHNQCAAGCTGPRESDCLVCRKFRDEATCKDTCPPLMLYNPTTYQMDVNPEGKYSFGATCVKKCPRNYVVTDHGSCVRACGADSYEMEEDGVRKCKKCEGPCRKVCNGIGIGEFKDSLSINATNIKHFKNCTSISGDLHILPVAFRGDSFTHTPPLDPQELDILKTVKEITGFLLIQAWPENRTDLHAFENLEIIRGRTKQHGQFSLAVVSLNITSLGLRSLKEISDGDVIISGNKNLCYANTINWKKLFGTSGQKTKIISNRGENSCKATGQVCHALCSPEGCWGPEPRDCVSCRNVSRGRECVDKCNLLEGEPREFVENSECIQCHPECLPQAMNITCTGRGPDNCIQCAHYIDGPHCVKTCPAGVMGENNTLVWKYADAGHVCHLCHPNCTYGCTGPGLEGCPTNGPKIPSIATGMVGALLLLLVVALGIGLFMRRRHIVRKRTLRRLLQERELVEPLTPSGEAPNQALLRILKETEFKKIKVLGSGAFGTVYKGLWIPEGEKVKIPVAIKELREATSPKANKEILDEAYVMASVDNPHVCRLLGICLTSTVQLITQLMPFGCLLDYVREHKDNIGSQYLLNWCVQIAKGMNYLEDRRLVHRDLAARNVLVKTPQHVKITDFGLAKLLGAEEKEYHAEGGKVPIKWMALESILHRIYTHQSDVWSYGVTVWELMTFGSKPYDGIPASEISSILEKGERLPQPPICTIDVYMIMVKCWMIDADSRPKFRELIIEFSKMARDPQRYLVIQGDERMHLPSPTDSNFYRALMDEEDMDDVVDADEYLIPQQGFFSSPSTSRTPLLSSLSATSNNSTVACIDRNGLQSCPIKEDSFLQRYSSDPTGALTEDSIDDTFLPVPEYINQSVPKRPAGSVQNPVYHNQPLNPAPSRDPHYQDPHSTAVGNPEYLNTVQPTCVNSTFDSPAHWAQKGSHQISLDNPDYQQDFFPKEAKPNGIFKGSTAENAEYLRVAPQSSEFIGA

For the molecule `COc1ccc(C(=O)Nc2cc(-c3ccccc3)[nH]n2)cc1`, the result with BaF3 was Active.
For `Fc1ccc(-c2n[nH]cc2-c2ccncc2)cc1Cl`, the inhibition entry in [1], in assay [2], in assay [3], in assay [4], in [5] and in assay [6] was “inactive” throughout. The inhibition result in [7] and in assay [8] was “inactive” each time.
`Cc1ccc(-n2cnc3cc(Nc4nnc(C)c5ccccc45)ccc32)cc1`: the inhibition result in assay [1], in [2], in assay [3], in [4], in assay [5] and in [6] was “inactive” each time. Also, the inhibition result in [7] and in assay [8] was “inactive” each time. The result with BaF3 was Active.
